Laboratory results: ChEMBL document CHEMBL3576870, “Monanchosterols A and B, bioactive bicyclo[4.3.1]steroids from a Korean sponge Monanchora sp” (J Nat Prod, 2015)
Activity calls are given as the source filed them. The calls are words filed in the database; no cut-off is given here.

What was measured:
RAW264.7 [1] = experiment: Antiinflammatory activity in mouse RAW264.7 cells assessed as inhibition of LPS-stimulated IL-6 mRNA expression after 24 hrs by RT-qPCR analysis; assay type: functional, cell-based; settings: for IC50: RAW264.7, 24 h
In short: (§1)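 RAW 264.7 cells grown in DMEM with 10% heat-inactivated FBS and 1% penicillin-streptomycin at 37 °C, 5% CO2. Plated at 3 × 10^5 cells/mL in six-well plates, left 24 h. Then given 0.1 μg/mL LPS with or without test compound (0.1–100 μM) for 24 h. mRNA quantified by RT-qPCR after RNA extraction, normalized to 18s mRNA and expressed as ratio to DMSO. SB203580 (10 μM) served as reference. Mean ± SD of three independent experiments.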

RAW264.7 [2] = experiment: Antiinflammatory activity in mouse RAW264.7 cells assessed as inhibition of LPS-stimulated TNF-alpha mRNA expression at 0.1 to 100 uM after 24 hrs by RT-qPCR analysis; assay type: functional, cell-based; in short: as §1
RAW264.7 [3] = experiment: Antiinflammatory activity in mouse RAW264.7 cells assessed as inhibition of LPS-stimulated COX-2 mRNA expression at 0.1 to 100 uM after 24 hrs by RT-qPCR analysis; assay type: functional, cell-based; in short: as §1
RAW264.7 [4] = experiment: Antiinflammatory activity in mouse RAW264.7 cells assessed as inhibition of LPS-stimulated IL-6 mRNA expression at 10 uM after 24 hrs by RT-qPCR analysis relative to control; assay type: functional; settings: RAW264.7, 24 h; in short: as §1
RAW264.7 [5] = experiment: Cytotoxicity against mouse RAW264.7 cells; assay type: cell-based; settings: for Activity: mouse, raw264.7

Row | Compound | inhibition (RAW264.7 [1]) | IC50 (RAW264.7 [1]) [µM] | inhibition (RAW264.7 [2]) | inhibition (RAW264.7 [3]) | inhibition at 10 µM (RAW264.7 [4]) [%] | Activity (RAW264.7 [5]) | IC50 (RAW264.7 [5]; Mus musculus, RAW264.7) [µM]
1 | CC(=O)O[C@H]1CC[C@@]2(C)C(=O)[C@@H]1[C@H](O)C=C1[C@@H]3CC[C@H]([C@H](C)CCC=C(C)C)[C@@]3(C)CC[C@@H]12 | Dose-dependent effect | 5 | inactive | inactive | 69 | Non-toxic | –
2 | CC(C)=CCC[C@@H](C)[C@H]1CC[C@H]2C3=C[C@@H](O)[C@H]4C(=O)[C@](C)(CC[C@@H]4O)[C@H]3CC[C@]12C | – | – | – | – | – | – | 65
3 | C[S+]([O-])c1ccc(-c2nc(-c3ccc(F)cc3)c(-c3ccncc3)[nH]2)cc1 (centres undefined) [SB-203580] | – | – | – | – | 53 | – | –
4 | C=C(CC[C@@H](C)[C@H]1[C@H](O)C[C@H]2[C@@H]3CC=C4C[C@@H](O)CC[C@]4(C)[C@H]3CC[C@]12C)C(C)C | Dose-dependent effect | 5.2 | inactive | inactive | 67 | Non-toxic | –
